Bridge positions count the residues as written; N and C are the ends. Square brackets hold non-standard residues; d marks the D form. Peptide text beside a SMILES is read from it. Pen = CC(C)(S)[C@H](N)C(=O)O; Sar = CNCC(=O)O Some results are limits rather than exact numbers.

The species named for the first assay is Oryctolagus cuniculus. The assay can be described thus: Activity of compound in contraction assays performed using isolated rabbit aorta. It is filed as functional. The gist of the method:
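Rings (5 mm) cut from excised aorta, cleaned of adipose tissue, hung in 5 mL organ baths of continuously oxygenated Krebs solution at 37 °C, changed every 15 min. Initial tension 2 g, readjusted until stable (about 90 min equilibration) before testing.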
On to `CNCC(=O)N[C@@H](CCCN=C(N)N)C(=O)N[C@H](C(=O)N[C@H](Cc1ccc(O)cc1)C(=O)N1CCC[C@H]1C(=O)N[C@@H](Cc1c[nH]cn1)C(=O)N1CCC[C@H]1C(=O)N[C@@H](Cc1ccccc1)C(=O)O)C(C)C`, for which the EC50 (as a rule, the midpoint of the concentration-response curve) stood at 94 nM.
The compound `CNCC(=O)N[C@@H](CCCNC(=N)N)C(=O)N[C@H](C(=O)N[C@@H](Cc1ccc(O)cc1)C(=O)N[C@@H]1CCSS[C@@H]2C[C@H](C(=O)N[C@@H](Cc3ccccc3)C(=O)O)N(C2)C(=O)[C@@H](Cc2cnc[nH]2)NC1=O)C(C)C` yielded an EC50 of 1770 nM.
As to `CNCC(=O)N[C@@H](CCCN=C(N)N)C(=O)N[C@H](C(=O)N[C@@H](Cc1ccc(O)cc1)C(=O)N[C@H](C(=O)N[C@@H](Cc1c[nH]cn1)C(=O)N1CCC[C@H]1C(=O)N[C@@H](Cc1ccccc1)C(=O)O)C(C)C)C(C)C` (H-[Sar]RVYVHPF-OH), a half-maximal effect (EC50) was put at 0.35 nM.
Take `CC[C@H](C)[C@H](NC(=O)[C@H](Cc1ccc(O)cc1)NC(=O)[C@@H](NC(=O)[C@H](CCCNC(=N)N)NC(=O)[C@@H](N)CC(=O)O)C(C)C)C(=O)N[C@@H](Cc1cnc[nH]1)C(=O)N1CCC[C@H]1C(=O)N[C@@H](Cc1ccccc1)C(=O)O` [ANGIOTENSIN II]: the concentration for a half-maximal effect (EC50) amounted to 4.6 nM. This EC50 is about 13-fold higher than that of the compound before.

The target in another assay is Type-1 angiotensin II receptor (Bos taurus) (UniProt P25104). Put plainly: Binding affinity was determined against Angiotensin II receptor, type 1.
Type-1 angiotensin II receptor (Bos taurus), sequence (P25104 whole entry, looked up): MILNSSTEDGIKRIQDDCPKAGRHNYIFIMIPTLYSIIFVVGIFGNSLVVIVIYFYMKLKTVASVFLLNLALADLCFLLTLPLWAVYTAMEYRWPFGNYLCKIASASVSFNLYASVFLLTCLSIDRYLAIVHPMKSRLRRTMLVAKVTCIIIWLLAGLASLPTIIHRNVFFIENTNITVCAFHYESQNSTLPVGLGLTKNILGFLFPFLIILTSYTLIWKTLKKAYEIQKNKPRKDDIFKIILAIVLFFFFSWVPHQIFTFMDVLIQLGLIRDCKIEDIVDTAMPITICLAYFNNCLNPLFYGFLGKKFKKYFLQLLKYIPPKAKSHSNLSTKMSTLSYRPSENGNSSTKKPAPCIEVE
For `CNCC(=O)N[C@@H](CCCNC(=N)N)C(=O)N[C@H](C(=O)N[C@@H](Cc1ccc(O)cc1)C(=O)N[C@H]1CCSS[C@@H]2C[C@@H](C(=O)N[C@@H](Cc3ccccc3)C(=O)O)N(C2)C(=O)[C@H](Cc2cnc[nH]2)NC1=O)C(C)C`, the Kd (in general, the equilibrium constant for the complex coming apart) came to 750 nM.
Regarding `CNCC(=O)N[C@@H](CCCN=C(N)N)C(=O)N[C@H](C(=O)N[C@H](Cc1ccc(O)cc1)C(=O)N[C@@H]1CCC(=O)N[C@@H]2C[C@H](C(=O)N[C@H](Cc3ccccc3)C(=O)O)N(C2)C(=O)[C@@H](Cc2c[nH]cn2)NC1=O)C(C)C`, the equilibrium dissociation constant (Kd) is over 10000 nM.
`CNCC(=O)N[C@@H](CCCNC(=N)N)C(=O)N[C@H](C(=O)N[C@@H](Cc1ccc(O)cc1)C(=O)N[C@@H]1CSS[C@@H]2C[C@H](C(=O)N[C@@H](Cc3ccccc3)C(=O)O)N(C2)C(=O)[C@@H](Cc2cnc[nH]2)NC1=O)C(C)C`: the dissociation constant (Kd) turned out to be 2300 nM. This lies in the single-digit micromolar range.
Consider `CNCC(=O)N[C@@H](CCCNC(=N)N)C(=O)N[C@H](C(=O)N[C@@H](Cc1ccc(O)cc1)C(=O)N[C@@H]1CC(=O)N[C@@H]2C[C@H](C(=O)N[C@@H](Cc3ccccc3)C(=O)O)N(C2)C(=O)[C@@H](Cc2cnc[nH]2)NC1=O)C(C)C`, for which the Kd is over 10000 nM.
Turning to `CNCC(=O)N[C@@H](CCCNC(=N)N)C(=O)N[C@H](C(=O)N[C@@H](Cc1ccc(O)cc1)C(=O)N[C@H]1CSS[C@@H]2C[C@@H](C(=O)N[C@@H](Cc3ccccc3)C(=O)O)N(C2)C(=O)[C@H](Cc2cnc[nH]2)NC1=O)C(C)C`, the Kd is over 10000 nM.
Still for that read-out and setting: then `CNCC(=O)N[C@@H](CCCNC(=N)N)C(=O)N[C@H](C(=O)N[C@H](Cc1ccc(O)cc1)C(=O)N1CCC[C@H]1C(=O)N[C@@H](Cc1cnc[nH]1)C(=O)N1CCC[C@H]1C(=O)N[C@@H](Cc1ccccc1)C(=O)O)C(C)C`, with 58 nM; and `CNCC(=O)N[C@@H](CCCNC(=N)N)C(=O)N[C@H](C(=O)N[C@@H](Cc1ccc(O)cc1)C(=O)N[C@@H]1CCSS[C@@H]2C[C@H](C(=O)N[C@@H](Cc3ccccc3)C(=O)O)N(C2)C(=O)[C@@H](Cc2cnc[nH]2)NC1=O)C(C)C`, with 20 nM.
On the same count and under the same terms, then `CNCC(=O)N[C@@H](CCCNC(=N)N)C(=O)N[C@H](C(=O)N[C@@H](Cc1ccc(O)cc1)C(=O)N[C@H]1CSSC(C)(C)[C@@H](C(=O)N[C@@H](Cc2ccccc2)C(=O)O)NC(=O)[C@H](Cc2cnc[nH]2)NC1=O)C(C)C` (H-[Sar]RVYCH[Pen]F-OH; disulfide 5-7), with over 10000 nM.

Source of the values: ChEMBL document CHEMBL1129368 (J Med Chem, 1996).
